CSN inh = blocks human CSN-mediated cullin deneddylation; Q92905; Purified CSN, SCF-Nedd8-OG deneddylation, fluorescence polarization; inhibition, % at 12.5 µM; 0.38% of 360,000 active;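 active means pattern-corrected inhibition above about 35%, with an unprinted fluorescence ratio check between 0.5 and 1.5, limit read from the data, passing the limit was not always enough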;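 further: 0% = enzyme with substrate and 100% = substrate without enzyme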
Target sequence (Q92905 whole entry, looked up, one chain of several): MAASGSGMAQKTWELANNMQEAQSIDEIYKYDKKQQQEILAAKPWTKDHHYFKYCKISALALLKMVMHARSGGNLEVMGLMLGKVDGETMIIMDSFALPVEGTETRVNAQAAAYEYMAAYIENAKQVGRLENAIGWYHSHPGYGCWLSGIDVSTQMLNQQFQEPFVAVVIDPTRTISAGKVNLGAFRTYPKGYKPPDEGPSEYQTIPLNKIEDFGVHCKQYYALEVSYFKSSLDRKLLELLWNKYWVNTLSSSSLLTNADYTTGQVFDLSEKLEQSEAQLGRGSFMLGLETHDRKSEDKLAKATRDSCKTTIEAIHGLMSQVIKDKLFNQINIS
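test system = HEK293T-derived human Csn5 enzyme | amount = 0.24 nM Csn5 enzyme, final concentration | medium = Tris/NaCl/DTT buffer, pH 7.5 | schedule = 90 min reaction at room temperature | signal = FP | evaluation = inhibition of Csn5 cleavage, % | compound dosing = single dose of 12.5 µM compound with 0.25% DMSO | probe or stimulus = 10 nM SCFSkp2-Nedd8OG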
Rpn11 inh = Rpn11 (human) deubiquitinase inhibition; 0.59% of 360,000 active; inhibition, % at 20 µM; human 26S proteasome, Ub4-pepOG fluorescence polarization; 20S core pre-blocked with epoxomicin; O00487; AID 588493;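 active means inhibition at 20 µM, scaled to each plate's controls, above about 33%, limit read from the data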
Target sequence (O00487 whole entry, looked up): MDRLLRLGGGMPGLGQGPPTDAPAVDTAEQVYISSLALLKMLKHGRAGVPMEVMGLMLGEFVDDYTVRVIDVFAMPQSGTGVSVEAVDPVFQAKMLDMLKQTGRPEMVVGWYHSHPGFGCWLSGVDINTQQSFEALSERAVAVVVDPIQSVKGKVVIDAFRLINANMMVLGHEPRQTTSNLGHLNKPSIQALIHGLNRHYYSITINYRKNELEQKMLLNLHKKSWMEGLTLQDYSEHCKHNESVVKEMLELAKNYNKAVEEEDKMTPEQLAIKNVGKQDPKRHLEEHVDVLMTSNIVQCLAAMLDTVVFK
HNF4A DNA FP = change in binding of human HNF4 alpha to DNA; P41235; HNF4a-FITC DNA binding, fluorescence polarization, 1 h; activity change, % at 10 µM; 0.3% of 360,000 active; AID 1224865; in the data active means activity change above about 30%, passing the limit was not always enough
Myeloid diff MLP = promotes myeloid progenitor differentiation; ER-HoxA9 myeloid progenitors, lysozyme-GFP differentiation, flow cytometry; calls only at 10 µM; 1% of 360,000 active;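 active means normalized GFP-positive differentiation at or above the plate's own cutoff, the solvent-only control mean plus 3 SD; inconclusive means no clear call, values can overlap the other calls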;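 further: cells exposed to compound for four days before flow analysis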
TPT1 inh = blocks Candida albicans tRNA 2'-phosphotransferase; inhibition, % at 5 µM; recombinant caTPT1, FP RNA substrate dephosphorylation; 0.81% of 300,000 active; AID 1962;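 active means inhibition above the mean of all tested compounds plus 3 SD, set per screening campaign, cut at about 24% in these data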;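 further: plate controls were DMSO alone for no effect and ferristatin control at 100 nM for full effect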
Myeloid diff = promotes myeloid progenitor differentiation; shares compounds with Myeloid diff MLP; ER-HoxA9 myeloid progenitors, GFP/Mac1 double-positive flow; calls only; 2% of 2,300 active; AID 651706;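 active means share of green or green-and-red cells above 9 and 9% in run 1 or 4 and 3% in run 2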
GFP autofluor = counter-screen for myeloid differentiation promoters: compound fluorescence; shares compounds with Myeloid diff MLP; ER-HoxA9 myeloid progenitors, no estrogen, GFP autofluorescence flow cytometry; vehicle wells 0%, positive control 100%; fluorescence response, % (no concentration beside the values); 7.4% of 2,300 active;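 active means over 5% cells positive for green fluorescent reporter, or over 2% positive for both it and APC stain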;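 further: range taken on the double positive population between DMSO and positive control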
Numbers without * were called inactive; i = inactive; ? = inconclusive; nt = not tested or not shown; + = active, no number. Only some compounds are listed: those with a hit (about 2.3% of all), similar ones and a draw of the others.

SMILES	CSN inh	Rpn11 inh	HNF4A DNA FP	Myeloid diff MLP	TPT1 inh	Myeloid diff	GFP autofluor
COC(=O)CN1C(=O)C2(OCCCO2)c2cc(Br)ccc21	-1	-2	0	i	-3	i	1
CC(=O)/C(N=Nc1ccc(C(=O)O)cc1[N+](=O)[O-])=C(\C)O	2	-6	-6	i	-3	nt	nt
CC(C)(C)NC(=O)C(c1ccc(-c2ccccc2)cc1)N(C[C@H]1CC[C@@H]([C@@H]2CC[C@H](CO)O2)O1)C(=O)c1ccc(C(C)(C)C)cc1 (stereo partly drawn)	2	6	1	i	nt	i	0
Cc1ccc2c(c1)C(c1ccc(N3CCOCC3)cc1)=NNC(c1cccs1)=N2	-1	29	4	i	-3	nt	nt
CCOC(=O)COc1nc(-c2ccco2)cc(-c2ccco2)c1C#N	34	26	7	i	8	nt	nt
CCc1cn(C2CC(O)C(CO)O2)c(=O)[nH]c1=O (stereo not drawn)	-1	-4	1	+	nt	i	0
CC(C)(O)C#Cc1ccc(N2C(c3ccsc3)=Cc3ccc(F)cc3C2c2c[nH]c3ccccc23)cc1 (stereo not drawn)	3	nt	1	i	nt	nt	nt
CCN(CC)c1ccc(/C=N/NC(=O)Nc2ccccc2)cc1	-8	0	2	i	0	nt	nt
O=C(C1=NN[C@@H]2C(=O)N(Cc3ccccc3)C(=O)[C@H]12)c1ccc(F)cc1	2	2	-6	i	-2	nt	nt
COc1ccc([C@H]2C[C@H](O)[C@@H](n3cc(COC(=O)c4ccccc4)nn3)CN2CC2CCCCC2)cc1	-3	-1	2	i	nt	nt	nt
Cc1c(Cl)cccc1NC(=O)CCC(=O)NNC(=O)c1ccco1	1	0	0	i	-1	nt	nt
CN1C(=O)[C@H]2[C@@H](/C=C/c3ccccc3)N3C(=O)CN(Cc4ccccn4)C(=O)[C@@]3(C)[C@H]2C1=O	4	-5	3	i	-1	nt	nt
CC(C)(C)c1nnc(NC(=O)Nc2ccc(Cl)cc2)s1	-7	-14	-1	+	-4	i	0
Oc1ccc(N2CCN(Cc3nc4ccccc4[nH]3)CC2)cc1	1	-1	-1	i	-2	nt	nt
COc1ccccc1NC(=O)N1CCN(c2ccccc2F)CC1	5	-1	-1	i	8	i	0
Cc1ccc(-n2nnnc2C(=Cc2ccc(N(C)C)cc2)c2nnnn2-c2ccc(C)cc2)cc1	15	nt	20	+	15	i	1
O=C1C=C(Nc2ccccc2O)c2ccccc2C1=O	-4	-15	0	i	-17	nt	nt
Cc1ccc(OCC(=O)Nc2ccccc2C(=O)N2CCCC2)cc1	1	-3	-1	i	-3	nt	nt
O=C(Nc1nc2ccccc2s1)C1CCCO1 (stereo not drawn)	-1	3	-1	i	1	nt	nt
O=C(Nc1ccccc1)c1ccc2nc(-c3ccco3)c(-c3ccco3)nc2c1	68	2	-27	i	3	i	0
Cc1cc(C)c(NN=c2c(=O)c3ccccc3c2=O)c(C)c1	-2	-4	1	+	-1	i	0
O=C(N/N=C\c1ccc(-c2ccc([N+](=O)[O-])cc2)o1)c1ccc2c(c1)OCO2	5	nt	15	i	2	nt	nt
CN1CCN(C(=O)C(=O)c2cn(CC(=O)N3CCOCC3)c3ccccc23)CC1	1	-6	1	i	nt	nt	nt
O=C(CC1SC(N2CCOCC2)=NC1=O)Nc1ccc(Cl)c(C(F)(F)F)c1 (stereo not drawn)	-6	1	2	i	nt	nt	nt
O=C(OCc1ccccc1)N1CCOCCOCCN(C(=O)OCc2ccccc2)CCOCCOCC1	-1	5	5	+	-5	i	0
SMILES	CSN inh	Rpn11 inh	HNF4A DNA FP	Myeloid diff MLP	TPT1 inh	Myeloid diff	GFP autofluor
CC(=O)Oc1ccc(Cn2cnc3cc4ccccc4cc32)cc1	2	4	1	i	-4	i	0
CNS(=O)(=O)c1cnccc1N1CCN(c2cccc(C(F)(F)F)c2)CC1	-4	-8	2	i	-3	nt	nt
Cc1nn(Cc2ccccc2)c(Cl)c1C(=O)OCc1nnc(-c2ccc(Cl)cc2)o1	0	4	8	+	0	i	0
O=C(Nc1cccc(OCC(=O)N2CCOCC2)c1)c1ccc(C(F)(F)F)cc1	-1	0	2	i	-1	nt	nt
C/C=C(\C)CN1CCC(n2nccc2NC(=O)CCCc2ccccc2)CC1	0	-6	3	i	nt	nt	nt
O=C(NCc1ccc(OC(F)(F)F)cc1)C12CN(Cc3ccccc3)CC1C(c1cccc([N+](=O)[O-])c1)=NO2 (stereo not drawn)	-6	4	4	i	-1	nt	nt
CCOC(=O)c1[nH]c2ccccc2c1NC(=O)c1ccc(Br)o1	1	-7	-2	+	-3	i	0
COC(=O)C[C@H]1C=C[C@H](NC(=O)c2ccccn2)[C@@H](CO)O1	-4	nt	5	i	nt	nt	nt
COC(=O)c1cccn(CC(=O)c2ccc(Cl)cc2)c1=O	-7	-2	1	i	4	nt	nt
CCOC(=O)N1CCN(C(=O)c2ccc(Cn3c(=S)[nH]c4cc(OCC)c(OCC)cc4c3=O)cc2)CC1	-6	-2	3	+	-3	i	0
Cc1ccc(NC(=O)c2ccc(NCCCN3CCC(C)CC3)c([N+](=O)[O-])c2)cc1F	5	23	1	i	2	i	0
COc1ccccc1NC(=O)CSc1nnc(-c2ccco2)n1Cc1ccco1	8	2	-1	i	1	i	1
Cc1ccc(Cl)c2sc(N3CCN(C(=O)c4ccco4)CC3)nc12	-1	5	6	i	3	nt	nt
CCn1c(Sc2ccc([N+](=O)[O-])cn2)nnc1-c1ccco1	5	3	1	i	-1	i	0
CC(C)C1O/C(=N/C(=O)Nc2ccc(Cl)c(Cl)c2)NC1=O (stereo not drawn)	0	-6	-2	i	-1	i	0
Cc1ccc(/C=C/c2onc(C)c2S(=O)(=O)N2CCC(C(=O)NC(C)(C)C)CC2)cc1	-2	6	1	i	2	nt	nt
O=C(CSc1nnc(-c2ccccc2Br)o1)N1CCN(C(=O)c2ccco2)CC1	7	-15	2	i	-1	i	0
Cc1ccc(-n2c(=O)c3sccc3n(CC(=O)NCc3ccco3)c2=O)cc1	-1	-1	1	i	-2	nt	nt
O=C(Nc1ccc(F)cc1)c1sccc1SCc1cccc(C(F)(F)F)c1	-1	0	0	i	-3	nt	nt
CC(Sc1nn(-c2ccccc2)c(=S)s1)C(=O)NCC1CCCO1 (stereo not drawn)	1	1	-3	i	nt	i	0
CCCNC(=O)C1(C)CCCN(Cc2cccs2)C1 (stereo not drawn)	-3	-2	8	i	nt	nt	nt
